Test results from ChEMBL document CHEMBL1152813, “Synthesis of puromycin derivatives with backbone-elongated substrates and associated translation inhibitory activities” (Bioorg Med Chem, 2009).

Columns and labels:
[1] = Solubility in water; type: physicochemical; details: buffer
Escherichia coli = experiment: Inhibition of firefly luciferase mRNA translation in Escherichia coli after 1 hr relative to control; type: functional
Procedure, shortened: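 Reconstituted E. coli translation system translating firefly luciferase mRNA with CCPmn derivatives at 2.5–30 µM (2.5–120 µM for some), 1 h incubation. Luciferase activity (c.p.s.) read by luminescence counter; translation efficiency (%) set against a serial-dilution calibration of control luciferase translated without CCPmns; three independent experiments, standard deviations.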

SMILES	solubility [1]	IC50 (Escherichia coli)
C[C@H](CN)C(=O)N[C@H]1[C@@H](O)[C@H](n2cnc3c(N(C)C)ncnc32)O[C@@H]1COP(=O)(O)O	Soluble	
C[C@H](CO)C(=O)N[C@H]1[C@@H](O)[C@H](n2cnc3c(N(C)C)ncnc32)O[C@@H]1COP(=O)(O)O	Soluble	
CC(=O)N[C@H]1[C@@H](O)[C@H](n2cnc3c(N(C)C)ncnc32)O[C@@H]1COP(=O)(O)O	Soluble	
C[C@H](CO)C(=O)N[C@H]1[C@@H](O)[C@H](n2cnc3c(N(C)C)ncnc32)O[C@@H]1COP(=O)(O)O[C@H]1[C@@H](O)[C@H](n2ccc(N)nc2=O)O[C@@H]1COP(=O)(O)O[C@H]1[C@@H](O)[C@H](n2ccc(N)nc2=O)O[C@@H]1CO	Soluble	12 µM
C[C@H](CN)C(=O)N[C@H]1[C@@H](O)[C@H](n2cnc3c(N(C)C)ncnc32)O[C@@H]1COP(=O)(O)O[C@H]1[C@@H](O)[C@H](n2ccc(N)nc2=O)O[C@@H]1COP(=O)(O)O[C@H]1[C@@H](O)[C@H](n2ccc(N)nc2=O)O[C@@H]1CO	Soluble	33 µM
CC(=O)N[C@H]1[C@@H](O)[C@H](n2cnc3c(N(C)C)ncnc32)O[C@@H]1COP(=O)(O)O[C@H]1[C@@H](O)[C@H](n2ccc(N)nc2=O)O[C@@H]1COP(=O)(O)O[C@H]1[C@@H](O)[C@H](n2ccc(N)nc2=O)O[C@@H]1CO	Soluble	66 µM
COc1ccc(C[C@H](N)C(=O)N[C@H]2[C@@H](O)[C@H](n3cnc4c(N(C)C)ncnc43)O[C@@H]2COP(=O)(O)O[C@H]2[C@@H](O)[C@H](n3ccc(N)nc3=O)O[C@@H]2COP(=O)(O)O[C@H]2[C@@H](O)[C@H](n3ccc(N)nc3=O)O[C@@H]2CO)cc1	Soluble	5 µM
CN(C)c1ncnc2c1ncn2[C@@H]1O[C@H](CO)[C@@H](NC(=O)CCO)[C@H]1O	Insoluble	
